{"source": "ChEMBL document CHEMBL3856259", "about": "“Evaluation of canthinone alkaloids as cerebral protective agents” (Bioorg Med Chem Lett, 2016)", "key": {"[1]": {"tested_on": "Meriones unguiculatus", "assay": "Cerebral protective activity in anesthetized cerebral ischemia-induced Mongolian gerbil hippocampus assessed as protective values on density of surviving neurons in CA1 subfields of hippocampus at 100 mg/kg, po pretreated for 30 mins followed by bilateral ligation-induced ischemia for 5 mins measured on day 1 post 3 days ischemia induction by hematoxylin and eosin staining based microscopic analysis relative to control", "type": "functional"}, "[2]": {"tested_on": "Meriones unguiculatus", "assay": "Cerebral protective activity in cerebral ischemia-induced Mongolian gerbil assessed as passive avoidance test value at 100 mg/kg, po pretreated for 30 mins followed by bilateral ligation-induced ischemia for 5 mins measured on day 1 post 3 days ischemia induction relative to control", "type": "functional"}, "[3]": {"tested_on": "Meriones unguiculatus", "assay": "Cerebral protective activity in cerebral ischemia-induced Mongolian gerbil assessed as reduction in neuronal cell death in CA1 subfields of hippocampus at 30 mg/kg, po administered twice at 3 and 6 hrs after cerebral ischemia induction", "type": "functional, organism-based", "how_it_was_run": "(§1)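 Gerbils (n = 10) subjected to bilateral carotid ligation ischemia, then given 30 mg/kg orally at 3 h or at 3 h and 6 h after ischemia. Brains perfusion-fixed in 10% neutral formalin and paraffin-embedded. 5-µm coronal sections stained with H&E. Surviving CA1 hippocampal neurons counted (/mm). Mean ± SEM, Student's t-test.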"}, "[4]": {"assay": "Toxicity in Mongolian gerbil assessed as locomotion-reducing effect at 30 to 100 mg/kg, po", "type": "organism-based, Meriones unguiculatus", "settings": "in vivo"}, "[5]": {"assay": "Toxicity in Mongolian gerbil assessed as reduction in systolic blood pressure at 30 to 100 mg/kg, po", "type": "organism-based, Meriones unguiculatus", "settings": "in vivo", "how_it_was_run": "(§2)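 Heart rate and mean systolic blood pressure recorded in gerbils after oral doses of 30 and 100 mg/kg.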"}, "[6]": {"tested_on": "Meriones unguiculatus", "assay": "Cerebral protective activity in cerebral ischemia-induced Mongolian gerbil assessed as reduction in neuronal cell death at 30 mg/kg, po administered at 3hrs after cerebral ischemia induction", "type": "functional, organism-based", "how_it_was_run": "as §1"}, "[7]": {"assay": "Toxicity in Mongolian gerbil assessed as reduction in heart rate at 30 to 100 mg/kg, po", "type": "organism-based, Meriones unguiculatus", "settings": "in vivo", "how_it_was_run": "as §2"}, "[8]": {"tested_on": "Meriones unguiculatus", "assay": "Cerebral protective activity against ischemia in Mongolian gerbil assessed as reduction in 45Ca2+ accumulation in brain at 30 mg/kg, po administered after cerebral ischemia induction for 15 mins in presence of 45CaCl2 by autoradiographic analysis"}, "[9]": {"assay": "Toxicity in Mongolian gerbil assessed as effect on body temperature at 30 to 100 mg/kg, po", "type": "organism-based, Meriones unguiculatus", "settings": "in vivo"}, "[10]": {"tested_on": "Meriones unguiculatus", "assay": "Cerebral protective activity against kainic acid-induced neuronal necrosis in po dosed Mongolian gerbil administered after kainic acid injection", "type": "functional, organism-based", "how_it_was_run": "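Male Mongolian gerbils (n = 10), fasted overnight, given atropine (5.0 µg/animal) and pentobarbital anesthesia (40 mg/kg ip). Kainic acid in saline at pH 7.4 (0.2 µL of 1.0 µg/µL) infused stereotaxically into right hippocampal CA3 over 4.0 min. Drug dosed orally after the lesion. Perfusion-fixed 4 days later. Surviving CA1 neuron density (/mm) scored. Mean ± SEM.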"}}, "note": "Active and inactive are the calls of the source. The calls are words filed in the database; no cut-off is given here."}
{"smiles": "COc1c2n(C)ccc3c-2n(c(=O)c1=O)c1c(Br)cc(Br)cc31", "values": [{"measurement": "Activity", "setting": "[1]", "value": -8.1, "unit": "%"}, {"measurement": "Activity", "setting": "[2]", "value": "<=40%"}]}
{"smiles": "COc1c(O)c(=O)n2c3ccccc3c3cc(O)nc1c32", "values": [{"measurement": "Activity", "setting": "[1]", "value": 26.2, "unit": "%"}, {"measurement": "Activity", "setting": "[2]", "value": "<=40%"}]}
{"smiles": "Cn1c(=O)cc2c3ccccc3n3c(=O)ccc1c23", "values": [{"measurement": "Activity", "setting": "[1]", "value": 10.6, "unit": "%"}, {"measurement": "Activity", "setting": "[2]", "value": "<=40%"}]}
{"smiles": "COC(=O)c1nccc2c1[nH]c1ccccc12", "values": [{"measurement": "Activity", "setting": "[1]", "value": 30.1, "unit": "%"}, {"measurement": "Activity", "setting": "[2]", "value": "<=40%"}]}
{"smiles": "Cc1c2[nH]c3ccccc3c2cc[n+]1[O-]", "values": [{"measurement": "Activity", "setting": "[1]", "value": 14.2, "unit": "%"}, {"measurement": "Activity", "setting": "[2]", "value": "<=40%"}]}
{"smiles": "COc1c(OC)c2nc(O)cc3c4ccccc4n(c1=O)c23", "values": [{"measurement": "Activity", "setting": "[1]", "value": 2.8, "unit": "%"}, {"measurement": "Activity", "setting": "[2]", "value": "<=40%"}]}
{"smiles": "Cn1ccc2c3n(c(=O)c(=O)cc1-3)c1ccc(Br)cc21", "values": [{"measurement": "Activity", "setting": "[1]", "value": 27.3, "unit": "%"}, {"measurement": "Activity", "setting": "[2]", "value": "<=40%"}]}
{"smiles": "CCn1ccc2c3n(c(=O)c(=O)cc1-3)c1ccccc21", "values": [{"measurement": "Activity", "setting": "[1]", "value": 92.3, "unit": "%"}, {"measurement": "Activity", "setting": "[2]", "value": "<=40%"}]}
{"smiles": "Cn1ccc2c3n(c(=O)c(=O)cc1-3)c1c(Br)cc(Br)cc21", "values": [{"measurement": "Activity", "setting": "[1]", "value": 3, "unit": "%"}, {"measurement": "Activity", "setting": "[2]", "value": "<=40%"}]}
{"smiles": "[O-][n+]1ccc2c(c1)[nH]c1ccccc12", "values": [{"measurement": "Activity", "setting": "[1]", "value": 13.8, "unit": "%"}, {"measurement": "Activity", "setting": "[2]", "value": "<=40%"}]}
{"smiles": "COc1c(OC)c2nccc3c4ccccc4n(c1=O)c23", "note": "[4,5-DIMETHOXYCANTHIN-6-ONE]", "values": [{"measurement": "Activity", "setting": "[1]", "value": 20.8, "unit": "%"}, {"measurement": "Activity", "setting": "[2]", "value": "<=40%"}]}
{"smiles": "COc1c(O)c(=O)n2c3ccccc3c3ccnc1c32", "values": [{"measurement": "Activity", "setting": "[1]", "value": 13.9, "unit": "%"}, {"measurement": "Activity", "setting": "[2]", "value": "<=40%"}]}
{"smiles": "COc1c2n(C)ccc3c-2n(c(=O)c1=O)c1ccc(Br)cc31", "values": [{"measurement": "Activity", "setting": "[1]", "value": -0.8, "unit": "%"}, {"measurement": "Activity", "setting": "[2]", "value": "<=40%"}]}
{"smiles": "COc1ccc2c3ccn(C)c4cc(=O)c(=O)n(c3-4)c2c1", "values": [{"measurement": "Activity", "setting": "[1]", "value": 53.8, "unit": "%"}, {"measurement": "Activity", "setting": "[2]", "value": ">=40 - 60%"}]}
{"smiles": "COC(=O)[C@@H]1Cc2c([nH]c3ccccc23)[C@H](C)N1", "values": [{"measurement": "Activity", "setting": "[1]", "value": 18.6, "unit": "%"}, {"measurement": "Activity", "setting": "[2]", "value": "<=40%"}]}
{"smiles": "COc1c2n(C)ccc3c-2n(c(=O)c1=O)c1ccccc31", "values": [{"measurement": "Activity", "setting": "[3]", "value": "Active"}, {"measurement": "Activity", "setting": "[4]", "value": "Non-Toxic"}, {"measurement": "Activity", "setting": "[5]", "value": "Non-Toxic"}, {"measurement": "Activity", "setting": "[6]", "value": "Active"}, {"measurement": "Activity", "setting": "[7]", "value": "Non-Toxic"}, {"measurement": "Activity", "setting": "[8]", "value": "Active"}, {"measurement": "Activity", "setting": "[9]", "value": "Non-Toxic"}, {"measurement": "Activity", "setting": "[10]", "value": "Active"}, {"measurement": "Activity", "setting": "[1]", "value": 73.1, "unit": "%"}, {"measurement": "Activity", "setting": "[2]", "value": ">80", "unit": "%"}]}
{"smiles": "Cn1ccc2c3n(c(=O)c(=O)cc1-3)c1ccccc21", "values": [{"measurement": "Activity", "setting": "[1]", "value": 84.6, "unit": "%"}, {"measurement": "Activity", "setting": "[2]", "value": ">80", "unit": "%"}]}
{"smiles": "CCn1ccc2c3n(c(=O)c(=O)c(OC)c1-3)c1ccccc21", "values": [{"measurement": "Activity", "setting": "[1]", "value": 46.2, "unit": "%"}, {"measurement": "Activity", "setting": "[2]", "value": "<=40%"}]}
{"smiles": "C[C@@H]1N[C@H](C(=O)O)Cc2c1[nH]c1ccccc21", "values": [{"measurement": "Activity", "setting": "[1]", "value": -13.6, "unit": "%"}, {"measurement": "Activity", "setting": "[2]", "value": "<=40%"}]}
{"smiles": "CC[C@@H]1N[C@H](C(=O)O)Cc2c1[nH]c1ccccc21", "values": [{"measurement": "Activity", "setting": "[1]", "value": 10.9, "unit": "%"}, {"measurement": "Activity", "setting": "[2]", "value": "<=40%"}]}
{"smiles": "CCc1c2n(C)ccc3c-2n(c(=O)c1=O)c1ccccc31", "values": [{"measurement": "Activity", "setting": "[1]", "value": 26.3, "unit": "%"}, {"measurement": "Activity", "setting": "[2]", "value": "<=40%"}]}
{"smiles": "COc1c(OC)c2c3c(cc(=O)n2C)c2ccccc2n3c1=O", "values": [{"measurement": "Activity", "setting": "[1]", "value": 24.3, "unit": "%"}, {"measurement": "Activity", "setting": "[2]", "value": "<=40%"}]}
